Laboratory results as given in ChEMBL document CHEMBL3045126, “Antifungal activities of major tea leaf volatile constituents toward Colletorichum camelliae Massea” (2006).
Converted amounts (≈) assume the structure as drawn.

Columns and labels:
Assay type in all cases: functional
Colletotrichum camelliae [1] = assay: Antifungal activity against Colletotrichum camelliae assessed as inhibition of mycelial growth at 1500 ug/mL measured after 5 days of cultivation; conditions: 120 h, read-out: GI
Outline: (§1)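 Volatile constituents emulsified with emulsifier 0203-B (0.01% in medium) and mixed into PDA at 100, 500, 1000, 1500 or 2000 µg/mL in 9 cm plates. A 4 mm mycelial disk cut from a 4-day-old culture was placed centrally. Incubation was 5 days at 25 °C. Colony diameter was the mean of two readings. Inhibition = (C−T)×100/C against untreated and emulsifier controls. Three replicates.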

Colletotrichum camelliae [2] = assay: Antifungal activity against Colletotrichum camelliae assessed as inhibition of mycelial growth measured after 5 days of cultivation; conditions: 120 h; outline: as §1
Colletotrichum camelliae [3] = assay: Antifungal activity against Colletotrichum camelliae assessed as inhibition of mycelial growth at 100 ug/mL measured after 5 days of cultivation; conditions: 120 h, read-out: GI; outline: as §1
Colletotrichum camelliae [4] = assay: Antifungal activity against Colletotrichum camelliae assessed as inhibition of mycelial growth at 2000 ug/mL measured after 5 days of cultivation; conditions: 120 h, read-out: GI; outline: as §1
Colletotrichum camelliae [5] = assay: Antifungal activity against Colletotrichum camelliae assessed as inhibition of mycelial growth at 1000 ug/mL measured after 5 days of cultivation; conditions: 120 h, read-out: GI; outline: as §1
Colletotrichum camelliae [6] = assay: Antifungal activity against Colletotrichum camelliae assessed as inhibition of mycelial growth at 500 ug/mL measured after 5 days of cultivation; conditions: 120 h, read-out: GI; outline: as §1

Structure (SMILES)	inhibition of growth at 1500 µg/mL (Colletotrichum camelliae [1]) [%]	MIC (Colletotrichum camelliae [2]) [µg/mL]	inhibition of growth at 100 µg/mL (Colletotrichum camelliae [3]) [%]	inhibition of growth at 2000 µg/mL (Colletotrichum camelliae [4]) [%]	inhibition of growth at 1000 µg/mL (Colletotrichum camelliae [5]) [%]	inhibition of growth at 500 µg/mL (Colletotrichum camelliae [6]) [%]
C=CC(C)(O)CCC=C(C)C (stereo not drawn) [LINALOOL]	100	1380 (≈ 8.92 mM)	37	100	50	46.3
C=C[C@]1(C)CC[C@@H](C(C)(C)O)O1 [(E)-LINALOOL OXIDE]	48.1	> 2380	37	57.4	44.4	40.7
CC/C=C\CCO [CIS-3-HEXENOL]	74.1	> 2120	42.6	79.6	61.1	44.4
CC(C)=CCC/C(C)=C/CO [GERANIOL]	100	440 (≈ 2.85 mM)	58.1	100	100	100
OCCc1ccccc1 [PHENYLETHYL ALCOHOL]	85.2	2040 (≈ 16.7 mM)	51.9	92.6	70.4	46.3
OCc1ccccc1 [BENZYL ALCOHOL]	68.5	2600 (≈ 24 mM)	44.4	83.3	61.1	46.3
C=C[C@]1(C)CC[C@H](C(C)(C)O)O1 [CIS-FURANOID]	48.1	> 2380	37	57.4	44.4	40.7
COC(=O)c1ccccc1O [METHYL SALICYLATE]	100	1770 (≈ 11.6 mM)	42.6	100	55.6	50
